In the library only some 2.7% were active in any assay of this set; here they are far more common.
ASAP1 GAP inh – blocks human ASAP1-stimulated Arf1 GTP hydrolysis. inhibition, % at 16.5 µM. 360,000 compounds, 0.19% hits. Q9ULH1. GDP FP detection. AID 624377; in the data active means inhibition above about 25%
MsrA act – activators of bovine methionine sulfoxide reductase A; purified bovine MsrA, absorbance read-out; 360,000 compounds, 0.3% hits; activation, % at 10.6 µM; in the data active means activation above about 7.5%
ARFGAP1 inh – inhibitors of rat ARFGAP1 | Arfgap1-stimulated ARF1 GTP hydrolysis, GDP FP detection | inhibition, % at 16.5 µM | 360,000 compounds, 0.26% hits | AID 651572;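 active means inhibition above a per-plate limit, mean inhibition of low control wells plus 3 SD, cut at about 25% in these data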
Target sequence (Q62848 1-136 limits assumed): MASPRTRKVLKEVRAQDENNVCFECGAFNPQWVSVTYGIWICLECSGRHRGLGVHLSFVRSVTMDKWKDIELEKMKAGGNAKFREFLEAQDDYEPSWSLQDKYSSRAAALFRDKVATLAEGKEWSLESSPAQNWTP
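System: truncated rat Arfgap1 GAP domain / Medium: HEPES-based buffer, pH 7.5 / Also added: N-terminally truncated human ARF1-GTP substrate / Incubation: enzyme reaction 120 min at 25 °C after 20 min preincubation / Measured by: FP of antibody-bound GDP Alexa 633 tracer, ex 620/em 688 nm / Replicates: singlicate, each compound tested once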
sPLA2-III inh – Inhibits HGIII-sPLA2 liposome hydrolysis, primary screen; Q9NZ20; QFRET BODIPY PC-A2 liposome hydrolysis, fluorescence; inhibition, % at 12.2 µM; 370,000 compounds, 0.56% hits;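 active means inhibition above mean plus 3 SD of compounds lying within the high and low control bounds, cut at about 19% in these data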
Target sequence (Q9NZ20 whole entry, looked up): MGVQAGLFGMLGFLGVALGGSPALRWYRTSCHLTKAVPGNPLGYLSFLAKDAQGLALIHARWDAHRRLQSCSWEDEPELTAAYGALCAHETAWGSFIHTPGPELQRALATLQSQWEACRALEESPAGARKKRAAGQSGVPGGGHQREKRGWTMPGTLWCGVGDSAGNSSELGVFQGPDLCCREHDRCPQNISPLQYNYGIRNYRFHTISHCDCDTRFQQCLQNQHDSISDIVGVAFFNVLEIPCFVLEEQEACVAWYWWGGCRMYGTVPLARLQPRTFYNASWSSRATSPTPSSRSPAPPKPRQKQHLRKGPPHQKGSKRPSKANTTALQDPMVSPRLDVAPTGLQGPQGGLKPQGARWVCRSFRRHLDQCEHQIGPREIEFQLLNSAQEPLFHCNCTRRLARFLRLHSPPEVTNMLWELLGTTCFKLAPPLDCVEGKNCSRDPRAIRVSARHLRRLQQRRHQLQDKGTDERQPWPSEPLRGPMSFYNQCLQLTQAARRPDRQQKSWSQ
NR1D1 modulator – modulators of human Rev-erb alpha DNA binding | Rev-erbα–FITC-DNA binding, fluorescence polarization, 90 min | activity, % at 10 µM | 370,000 compounds, 0.79% hits;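 active means activity above about 14%, limit read from the data; passing the limit was not always enough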
MsrA inhibitor – bovine MsrA inhibition. purified bovine MsrA, absorbance read-out. inhibition, % at 15.5 µM. 360,000 compounds, 0.75% hits
MsrA conf – confirmation of bovine MsrA inhibitors; shares compounds with MsrA inhibitor; purified bovine MsrA, absorbance read-out; inhibition, % at 15.5 µM; 2,300 compounds, 41% hits;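 further: coupled to thioredoxin reductase with NADPH and selenocystamine and DMSO as substrate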
Numbers stand for hits; – = inactive; · = no result shown. Unless noted, no stated cut-off is given here; in the data, active means inhibition above about 4.5%; inactive means the rest.

SMILES	ASAP1 GAP inh	MsrA act	ARFGAP1 inh	sPLA2-III inh	NR1D1 modulator	MsrA inhibitor	MsrA conf
Cc1ccc(-n2c(SCC(=O)Nc3ccccc3-c3ccccc3)nnc2-c2ccco2)cc1	·	·	·	–	–	·	·
CCOC(=O)CSC1=C(C#N)C(=O)NC(c2ccc(OC)cc2)S1 (centres undefined)	–	–	–	–	–	6.6	6.3
CCCCCNc1nc(NCCCO)c(C#N)c2c1CN(C)CC2	–	–	–	–	–	5.0	–
O=S1(=O)CC2c3ccccc3CN2CN1Cc1ccc(F)cc1 (centres undefined)	·	·	·	–	–	·	·
O=S1(=O)CC2c3ccc(F)cc3CN2CN1Cc1ccccc1 (centres undefined)	·	·	·	–	–	·	·
CCN(Cc1ccccc1)c1ccc(/C=N/NS(=O)(=O)c2ccc(C)c([N+](=O)[O-])c2)cc1	–	–	–	–	–	4.8	–
Cc1ccccc1-n1ncc2c([N+](=O)[O-])cc([N+](=O)[O-])cc21	–	–	–	–	–	5.6	–
COCCCN1C(=O)[C@H](CC(=O)N2CCCCC2)[C@]2(C(=O)OC)CCCCC=C12	·	·	·	–	–	·	·
Cc1cc(C(=O)N/N=C/c2c(C)n(C)c3ccccc23)n[nH]1	–	–	–	–	–	6.9	–
CC(C)C(O)(c1ccccc1)C(CN1CCOCC1)c1ccccc1 (centres undefined)	–	–	–	–	–	–	·
COc1ccc(C(=O)/C=C/c2ccc(O)cc2)cc1	–	–	–	–	–	5.0	–
CCN(Cc1cn(Cc2ccc(C)cc2)nn1)S(=O)(=O)c1ccccc1Br	·	·	·	–	–	·	·
CC(C)CCN(C)C1CCN(C(=O)Nc2ccc3c(c2)OCO3)CC1	·	·	·	–	–	·	·
COc1ccccc1CNC(=O)C(C)Sc1ccsc1[N+](=O)[O-] (centres undefined)	–	–	–	–	–	–	·
CCC(=O)Nc1ccc(C(=O)N/N=C/c2c(C)[nH]c3ccccc23)cc1	–	–	–	–	–	6.5	4.9
CCN1C(=O)C(O)(CC(=O)/C=C/C=C/c2ccccc2)c2ccccc21 (centres undefined)	–	–	–	–	–	5.8	–
O=C(NNC(=S)NC(=O)c1ccco1)c1ccc(NC(=O)c2ccccc2)cc1	–	–	–	–	–	5.2	–
O=C(Cc1ccccc1)NCCn1ccc2ccccc21	–	–	–	–	–	–	·
CC(=O)C1(C(=O)NCc2ccccc2)CC(c2ccccc2C(F)(F)F)=NO1 (centres undefined)	·	·	·	–	–	·	·
CCC(C)NC(=O)C1CCN(S(=O)(=O)c2ccc3[nH]c(=O)oc3c2)CC1 (centres undefined)	·	·	·	–	–	·	·
COC(=O)[C@]12C[C@H](CC(=O)NCc3ccc(C)o3)C(=O)N(Cc3ccc4c(c3)OCO4)C1=C[C@H](C(C)(C)C)O[C@@H]2C	–	·	–	–	–	–	·
CC(=C/c1ccco1)/C=N/NC(=O)c1nnn(-c2nonc2N)c1CN(C)C	–	–	–	–	–	7.7	5.4
CC(=O)c1cc(-c2ccccc2)c(=O)n2c1CCC2	·	·	·	–	–	·	·
O=C1CCC2(CCCC2)c2ccccc21	–	–	–	–	–	–	·
CC1(C)Cc2c(cnn2-c2ccc(F)cc2)C(NC(=O)c2ccc(=O)oc2)C1 (centres undefined)	–	–	–	–	–	6.4	5.5
SMILES	ASAP1 GAP inh	MsrA act	ARFGAP1 inh	sPLA2-III inh	NR1D1 modulator	MsrA inhibitor	MsrA conf
Cc1c(N=C/C=C2\N(C)c3ccccc3C2(C)C)c(=O)n(-c2ccccc2)n1C	–	–	–	–	–	6.1	4.9
O=C(NCCC1=CCCCC1)c1ccc(=O)oc1	–	–	–	–	–	6.9	7.1
COC(=O)[C@]1(CNC(C)=O)CC(=O)N(Cc2ccc(Cl)cc2)[C@@H]1c1ccc(OC)cc1	·	·	·	–	–	·	·
C[C@@H](O)[C@H](N)C(=O)O	·	·	·	·	–	·	·
CCOc1cc(/C=N\NC(=O)c2c(C)nc3ccccn23)ccc1O	–	–	–	–	–	5.6	4.9
CCCCNC(=O)c1nc(C2CCN(S(=O)(=O)c3ccc(C(F)(F)F)cc3)CC2)oc1-c1ccccc1	–	·	–	–	–	–	·
C[C@H]1C2CC(OC(=O)Nc3cccc(C(F)(F)F)c3)C(C2)[C@H]2CCCCN21 (some centres undefined)	·	·	·	–	–	·	·
Cc1ccc(-n2c(SCC(=O)Nc3ccccc3-c3ccccc3)nnc2-c2cccnc2)cc1	·	·	·	–	–	·	·
CO[C@H]1C[C@@H](O[C@@H]2/C(C)=C/C[C@@H]3C[C@@H](C[C@]4(CC[C@H](C)[C@@H](C5CCCCC5)O4)O3)OC(=O)[C@@H]3C=C(C)/C(=N/O)[C@H]4OC/C(=C\C=C\[C@@H]2C)[C@]43O)O[C@@H](C)[C@H]1O	·	·	·	·	–	·	·
Cc1cc(/N=C/C=C2\N(C)c3ccccc3C2(C)C)n(CCC#N)n1	–	–	–	–	–	5.4	–
CC1(C)CC(=O)C2=C(C1)N(Cc1cccnc1)C(=O)C2(NC(=O)c1cccnc1)C(F)(F)F (centres undefined)	–	–	–	–	–	–	·
COc1cc(/C=N/NC(=O)c2ccc3c(c2)OCCO3)cc(Cl)c1O	–	–	–	–	–	6.0	5.0
S=c1[nH]nc(-c2ccncc2)n1/N=C/C=C/c1ccco1	–	–	–	–	–	7.1	4.9
COC(=O)C1CN(Cc2ccc(OC)cc2)CCS(=O)(=O)N1Cc1ccc(C(F)(F)F)cc1 (centres undefined)	·	·	·	–	–	·	·
COc1cccc(-n2c(SCC(=O)N3CCc4ccccc43)nnc2-c2c[nH]c3ccccc23)c1	–	–	–	–	–	–	·
COc1cc(/C=N/N=C/c2cc(OC)c(O)c(OC)c2)cc(OC)c1O	–	–	–	–	–	6.0	5.8
Cc1ccsc1/C=C1\SC(N)=NC1=O	–	–	–	–	–	5.0	–
O=C(CCN1C(=O)S/C(=C\c2ccccc2)C1=O)Nc1ccc(O)cc1C(=O)O	–	–	–	–	–	4.8	–
CC[C@H]1C=C[C@@H](C(=O)NS(=O)(=O)c2ccc(C)cc2)N(C(C)=O)C1	·	·	·	–	–	·	·
NC(=O)CN1C(=O)C(O)(CC(=O)/C=C\c2ccc3c(c2)OCO3)c2ccccc21 (centres undefined)	–	–	–	–	–	4.8	–
Cc1nc(N2CCN(Cc3ccc4c(c3)OCO4)CC2)c2oc3ccccc3c2n1	–	–	–	–	–	9.9	–
CN(C)/N=C/c1ccc([N+](=O)[O-])cc1[N+](=O)[O-]	–	–	–	–	–	7.7	–
CCN(CC)c1ccc(/C=N/NS(=O)(=O)c2cccc([N+](=O)[O-])c2)cc1	–	–	–	–	–	5.4	–
CCOC(=O)N/N=C/c1ccc(N(CC)CC)cc1O	–	–	–	–	–	6.1	6.3
Cc1ccc(Nc2ccc(C(N)=O)cc2[N+](=O)[O-])cc1C	–	–	–	–	–	19	12
O=C(N/N=C/c1ccc(O)c([N+](=O)[O-])c1)C(O)(c1ccccc1)c1ccccc1	–	–	–	–	–	6.4	4.9

Source: PubChem BioAssay (several laboratories)
